Measurements as given in ChEMBL document CHEMBL1671676, “In vitro activity of nemonoxacin, a novel nonfluorinated quinolone, against 2,440 clinical isolates” (2009).
Values after ≈ are worked out from the molar mass of the structure shown.

How the values were obtained:
Type in all cases: functional
Streptococcus pneumoniae [1] = experiment: Antibacterial activity against Streptococcus pneumoniae assessed as percent cumulative susceptible isolates at minimum inhibitory concentration of 0.5 ug/ml by CLSI broth microdilution method; set-up: scale not given: the % may be the effect or the level left
Streptococcus pneumoniae [2] = experiment: Antibacterial activity against Streptococcus pneumoniae assessed as percent cumulative susceptible isolates at minimum inhibitory concentration of 1 ug/ml by CLSI broth microdilution method; set-up: scale not given: the % may be the effect or the level left
Streptococcus pneumoniae [3] = experiment: Antibacterial activity against penicillin-resistant Streptococcus pneumoniae assessed as percent cumulative susceptible isolates at minimum inhibitory concentration of 0.5 ug/ml by CLSI broth microdilution method; set-up: scale not given: the % may be the effect or the level left
Enterococcus faecalis = experiment: Antibacterial activity against Enterococcus faecalis assessed as percent cumulative susceptible isolates at minimum inhibitory concentration of 32 ug/ml by CLSI broth microdilution method; set-up: scale not given: the % may be the effect or the level left
Proteus mirabilis [4] = experiment: Antibacterial activity against Proteus mirabilis assessed as percent cumulative susceptible isolates at minimum inhibitory concentration of 8 ug/ml by CLSI broth microdilution method; set-up: scale not given: the % may be the effect or the level left
[5] = tested on: Stenotrophomonas maltophilia; experiment: Antibacterial activity against Stenotrophomonas maltophilia assessed as percent cumulative susceptible isolates at minimum inhibitory concentration of 0.06 ug/ml by CLSI broth microdilution method; set-up: scale not given: the % may be the effect or the level left
Enterococcus faecium [6] = experiment: Antibacterial activity against Enterococcus faecium assessed as percent cumulative susceptible isolates at minimum inhibitory concentration of 1 ug/ml by CLSI broth microdilution method; set-up: scale not given: the % may be the effect or the level left
Staphylococcus aureus [7] = experiment: Antibacterial activity against community-associated methicillin-resistant Staphylococcus aureus assessed as percent cumulative susceptible isolates at minimum inhibitory concentration of 1 ug/ml by CLSI broth microdilution method; set-up: scale not given: the % may be the effect or the level left
Streptococcus pneumoniae [8] = experiment: Antibacterial activity against Streptococcus pneumoniae assessed as percent cumulative susceptible isolates at minimum inhibitory concentration of 0.03 ug/ml by CLSI broth microdilution method; set-up: scale not given: the % may be the effect or the level left
Proteus mirabilis [9] = experiment: Antibacterial activity against Proteus mirabilis assessed as percent cumulative susceptible isolates at minimum inhibitory concentration of 0.5 ug/ml by CLSI broth microdilution method; set-up: scale not given: the % may be the effect or the level left
Proteus mirabilis [10] = experiment: Antibacterial activity against Proteus mirabilis assessed as percent cumulative susceptible isolates at minimum inhibitory concentration of 2 ug/ml by CLSI broth microdilution method; set-up: scale not given: the % may be the effect or the level left
Pseudomonas aeruginosa = experiment: Antibacterial activity against Pseudomonas aeruginosa assessed as percent cumulative susceptible isolates at minimum inhibitory concentration of >=[…] by CLSI broth microdilution method; set-up: scale not given: the % may be the effect or the level left
[11] = tested on: Stenotrophomonas maltophilia; experiment: Antibacterial activity against Stenotrophomonas maltophilia assessed as percent cumulative susceptible isolates at minimum inhibitory concentration of […] by CLSI broth microdilution method; set-up: scale not given: the % may be the effect or the level left
Enterococcus faecium [12] = experiment: Antibacterial activity against Enterococcus faecium by CLSI M7-A7 broth microdilution method
[13] = Ratio of fAUC (0 to 24 hrs) in in vitro PK/PD model at 750 mg to MIC for community-associated methicillin-resistant Staphylococcus aureus
[14] = Ratio of fAUC (0 to 24 hrs) in in vitro PK/PD model at 750 mg to MIC for penicillin-resistant Streptococcus pneumoniae
Proteus mirabilis [15] = experiment: Antibacterial activity against Proteus mirabilis assessed as percent cumulative susceptible isolates at minimum inhibitory concentration of 64 ug/ml by CLSI broth microdilution method; set-up: scale not given: the % may be the effect or the level left
Staphylococcus aureus [16] = experiment: Antibacterial activity against methicillin-resistant Staphylococcus aureus assessed as percent cumulative susceptible isolates at minimum inhibitory concentration of […] by CLSI broth microdilution method; set-up: scale not given: the % may be the effect or the level left
Staphylococcus aureus [17] = experiment: Antibacterial activity against methicillin-resistant Staphylococcus aureus assessed as percent cumulative susceptible isolates at minimum inhibitory concentration of 0.06 ug/ml by CLSI broth microdilution method; set-up: scale not given: the % may be the effect or the level left
Enterococcus faecium [18] = experiment: Antibacterial activity against Enterococcus faecium assessed as percent cumulative susceptible isolates at minimum inhibitory concentration of 8 ug/ml by CLSI broth microdilution method; set-up: scale not given: the % may be the effect or the level left
Enterococcus faecium [19] = experiment: Antibacterial activity against Enterococcus faecium assessed as percent cumulative susceptible isolates at minimum inhibitory concentration of 64 ug/ml by CLSI broth microdilution method; set-up: scale not given: the % may be the effect or the level left
Enterococcus faecium [20] = experiment: Antibacterial activity against Enterococcus faecium assessed as percent cumulative susceptible isolates at minimum inhibitory concentration of 128 ug/ml by CLSI broth microdilution method; set-up: scale not given: the % may be the effect or the level left
Escherichia coli [21] = experiment: Antibacterial activity against Escherichia coli assessed as percent cumulative susceptible isolates at minimum inhibitory concentration of 64 ug/ml by CLSI broth microdilution method; set-up: scale not given: the % may be the effect or the level left
Escherichia coli [22] = experiment: Antibacterial activity against Escherichia coli assessed as percent cumulative susceptible isolates at minimum inhibitory concentration of >=[…] by CLSI broth microdilution method; set-up: scale not given: the % may be the effect or the level left
Klebsiella pneumoniae [23] = experiment: Antibacterial activity against Klebsiella pneumoniae assessed as percent cumulative susceptible isolates at minimum inhibitory concentration of 0.03 ug/ml by CLSI broth microdilution method; set-up: scale not given: the % may be the effect or the level left
Klebsiella pneumoniae [24] = experiment: Antibacterial activity against Klebsiella pneumoniae assessed as percent cumulative susceptible isolates at minimum inhibitory concentration of 8 ug/ml by CLSI broth microdilution method; set-up: scale not given: the % may be the effect or the level left
Klebsiella pneumoniae [25] = experiment: Antibacterial activity against Klebsiella pneumoniae assessed as percent cumulative susceptible isolates at minimum inhibitory concentration of 128 ug/ml by CLSI broth microdilution method; set-up: scale not given: the % may be the effect or the level left
Klebsiella oxytoca = experiment: Antibacterial activity against Klebsiella oxytoca assessed as percent cumulative susceptible isolates at minimum inhibitory concentration of 0.5 ug/ml by CLSI broth microdilution method; set-up: scale not given: the % may be the effect or the level left
Outline: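 Clinical isolates tested by CLSI broth microdilution using 96-well panels of doubling drug dilutions in cation-adjusted Mueller-Hinton broth with 5% lysed horse blood. MIC was read from these panels. Panel quality control used CLSI ATCC strains, including S. pneumoniae 49619, S. aureus 29213, E. faecalis 29212 and E. coli 25922. Cumulative percentages of isolates were tabulated at each MIC.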

Staphylococcus aureus [26] = experiment: Antibacterial activity against non-levofloxacin susceptible Staphylococcus aureus assessed as percent cumulative susceptible isolates at minimum inhibitory concentration of 1 ug/ml by CLSI broth microdilution method; set-up: scale not given: the % may be the effect or the level left
Staphylococcus aureus [27] = experiment: Antibacterial activity against non-levofloxacin susceptible Staphylococcus aureus assessed as percent cumulative susceptible isolates at minimum inhibitory concentration of 64 ug/ml by CLSI broth microdilution method; set-up: scale not given: the % may be the effect or the level left
Staphylococcus aureus [28] = experiment: Antibacterial activity against community-associated methicillin-resistant Staphylococcus aureus assessed as percent cumulative susceptible isolates at minimum inhibitory concentration of […] by CLSI broth microdilution method; set-up: scale not given: the % may be the effect or the level left
Staphylococcus aureus [29] = experiment: Antibacterial activity against community-associated methicillin-resistant Staphylococcus aureus assessed as percent cumulative susceptible isolates at minimum inhibitory concentration of 0.06 ug/ml by CLSI broth microdilution method; set-up: scale not given: the % may be the effect or the level left
Staphylococcus aureus [30] = experiment: Antibacterial activity against hospital-associated methicillin-resistant Staphylococcus aureus assessed as percent cumulative susceptible isolates at minimum inhibitory concentration of 0.06 ug/ml by CLSI broth microdilution method; set-up: scale not given: the % may be the effect or the level left
Staphylococcus aureus [31] = experiment: Antibacterial activity against hospital-associated methicillin-resistant Staphylococcus aureus assessed as percent cumulative susceptible isolates at minimum inhibitory concentration of 4 ug/ml by CLSI broth microdilution method; set-up: scale not given: the % may be the effect or the level left
[32] = tested on: Staphylococcus epidermidis; experiment: Antibacterial activity against methicillin-susceptible Staphylococcus epidermidis assessed as percent cumulative susceptible isolates at minimum inhibitory concentration of 0.03 ug/ml by CLSI broth microdilution method; set-up: scale not given: the % may be the effect or the level left
[33] = tested on: Staphylococcus epidermidis; experiment: Antibacterial activity against methicillin-susceptible Staphylococcus epidermidis assessed as percent cumulative susceptible isolates at minimum inhibitory concentration of 0.06 ug/ml by CLSI broth microdilution method; set-up: scale not given: the % may be the effect or the level left

C[C@H]1COc2c(N3CCN(C)CC3)c(F)cc3c(=O)c(C(=O)O)cn1c23.C[C@H]1COc2c(N3CCN(C)CC3)c(F)cc3c(=O)c(C(=O)O)cn1c23.O [LEVOFLOXACIN]
Activity (Streptococcus pneumoniae [1]): 69.3%
Activity (Streptococcus pneumoniae [2]): 96.3%
Activity (Streptococcus pneumoniae [3]): 53.1%
Activity (Enterococcus faecalis): 100%
Activity (Proteus mirabilis [4]): 97%
Activity [5]: 3.8%
Activity (Enterococcus faecium [6]): 10.5%
Activity (Staphylococcus aureus [7]): 32%

COc1c(N2C[C@@H](C)C[C@H](N)C2)ccc2c(=O)c(C(=O)O)cn(C3CC3)c12 [NEMONOXACIN]
Activity (Streptococcus pneumoniae [8]): 99.1%
Activity (Proteus mirabilis [9]): 54.5%
Activity (Proteus mirabilis [10]): 78.8%
Activity (Pseudomonas aeruginosa): 100%
Activity [11]: 3.8%
MIC90 (Enterococcus faecium [12]): 128 µg/mL (≈ 345 µM)
RatioAUC/MIC [13]: 98
RatioAUC/MIC [14]: > 393
Activity (Proteus mirabilis [15]): 97%
Activity (Staphylococcus aureus [16]): 4.7%
Activity (Staphylococcus aureus [17]): 6.3%
Activity (Enterococcus faecium [18]): 44.7%
Activity (Enterococcus faecium [19]): 84.2%
Activity (Enterococcus faecium [20]): 100%
Activity (Escherichia coli [21]): 98.2%
Activity (Escherichia coli [22]): 100%
Activity (Klebsiella pneumoniae [23]): 1%
Activity (Klebsiella pneumoniae [24]): 95%
Activity (Klebsiella pneumoniae [25]): 100%
Activity (Klebsiella oxytoca): 96.9%
Activity (Staphylococcus aureus [26]): 30.6%
Activity (Staphylococcus aureus [27]): 100%
Activity (Staphylococcus aureus [28]): 16%
Activity (Staphylococcus aureus [29]): 28%
Activity (Staphylococcus aureus [30]): 3%
Activity (Staphylococcus aureus [31]): 57.6%
Activity [32]: 53.5%
Activity [33]: 58.1%
